Compound activity from PubChem.
eIF4H FP inh – inhibitors of RNA binding by human eIF4H. inhibition, % at 35 µM. AID 2012. Q15056. 290,000 tested, 0.94% active. eIF4H fluorescence polarization binding assay;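 further: calls also rest on retests at 20 µM and on dose response follow-up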
HCV NS3 hel inh – blocks Hepatitis C virus NS3 helicase unwinding | NS3 helicase DNA unwinding, Cy5 molecular beacon fluorescence | inhibition, % at 10.9 µM | 290,000 tested, 0.56% active | AID 1800;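 active means inhibition above the mean of all tested compounds plus 3 SD, set per campaign, cut at about 35% in these data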;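 further: 0% = DMSO wells and 100% = thioflavine S control wells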
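Assay system: hepatitis C virus NS3 helicase domain fragment enzyme. Also added: annealed dual-labelled DNA beacon duplex, ATP-started. Timing: 1 h reaction at 25 °C, ATP-initiated. Technique: Cy5 fluorescence at 0 and 60 min, beacon hairpin quenching. Evaluation: % inhibition of unwinding. Replication: one well per compound.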
MLLE-PAM2 inh – blocks PAM2 peptide binding to the PABP1 MLLE domain; P11940; AID 588489; GST-MLLE / FITC-PAM2 fluorescence polarization; 360,000 tested, 0.36% active; inhibition, % at 20 µM; in the data active means inhibition above about 35%, passing the limit was not always enough;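 further: plate controls were DMSO wells with GST-MLLE for no effect and wells lacking GST-MLLE protein for full effect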
PABP polyA inh – blocks human PABP binding to poly(A) RNA; inhibition, % at 35 µM; fluorescence polarization; AID 2014; P11940; 290,000 tested, 1% active;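 further: calls also rest on retests at 20 µM and on dose response follow-up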
core dimer inh – blocks dimerization of HCV core protein; TR-FRET GST/Flag-core106 dimerization, 1536-well; inhibition, % at 5 µM; 300,000 tested, 0.33% active; AID 1899;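 active means inhibition above the mean of all tested compounds plus 3 SD, set per screening campaign, cut at about 45% in these data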
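Material: Tagged HCV core106 pair (GST and Flag) | Amount: GST-core106 13.5 nM, Flag-core106 17 nM | Medium: KF-containing HEPES buffer, pH 7.45, DTT, CHAPS, BSA | Reagent: Eu donor and XL665 acceptor anti-tag antibodies | Schedule: 4 h at 22.5 °C | Technique: Time-resolved FRET, ex 340 nm, em 617 and 671 nm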
DNA FID counter – fluorescent intercalator displacement, NS3 helicase counter-screen; 290,000 tested, 0.17% active; inhibition, % at 7.9 µM; DNA fluorescent intercalator displacement, fluorescence; in the data active means inhibition above about 37%;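 further: 0% = vehicle and 100% = reference compound; higher means more ethidium bromide displaced from hairpin DNA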
An asterisk follows results filed as active; i = inactive; ? = inconclusive; / = no result shown; + = active, no number. Compounds with a hit are over-represented: about 2% of the library has one in this group of screens. Unless noted, how the calls were made is not given here.

SMILES	eIF4H FP inh	HCV NS3 hel inh	MLLE-PAM2 inh	PABP polyA inh	core dimer inh	DNA FID counter
C#CCOCCOCCOCCNc1nc(N2CCN(C(=O)C([C@@H](C)CC)n3cc(C(N)CO)nn3)CC2)nc(N2CCN(C(=O)[C@H](CCC(=O)O)n3cc(C(N)Cc4ccc(O)cc4)nn3)CC2)n1 (some centres undefined)	-8	/	/	3	/	/
O=C(CSc1cccc(C(F)(F)F)c1)NC(=O)NCc1ccco1	19	12	15	1	51*	-11
O=C(CSc1n[nH]c(-c2ccccc2Br)n1)NCCN1C(=O)CSC1=O	+	-5	-2	120	-1	-3
CCc1ccc(OS(=O)(=O)c2cn(C)c(=O)n(C)c2=O)cc1	-5	9	41*	-3	-1	-4
Cc1cc(C(C)C)n2c(nc3ccccc32)c1C#N	-1	3	/	6	4	-3
CC1=CC(C)C2(COC(c3ccc[n+](C)c3)OC2)C(C)C1 (centres undefined)	-2	-8	-134	59*	/	22
COc1ccc2oc(-c3ccncc3)cc(=O)c2c1	/	/	40*	/	/	/
O=C(Nc1ncc2c(n1)-c1ccccc1CC2)c1ccc(Cl)cc1	6	-9	10	-8	4	-8
Cc1cc(C)n2c(Nc3ccc4c(c3)OCCO4)c(-c3ccc(C)o3)nc2n1	-5	2	2	9	-11	-14
C/C=C\C=C/C(=O)Nc1cccc(C2=NOC3(C2)C[C@@H](C(N)=O)N(C(=O)/C=C/CC)C3)c1 (some centres undefined)	-5	/	23	4	53*	/
CC(C)CC(=O)Nc1c2c(nn1-c1cccc(Cl)c1)CS(=O)C2 (centres undefined)	-8	9	-6	-6	-2	0
COc1ccc2noc3c2c1C(=O)c1ccccc1-3	/	/	i	/	-3	/
COc1ccc(-n2nnnc2SCC(=O)NNC(=O)c2ccc([N+](=O)[O-])cc2)cc1	63*	2	-61	+	3	3
CC(c1nc2ccccc2c(=O)[nH]1)N(C)c1ccc2ccccc2c1 (centres undefined)	17	2	42*	35	-8	-4
CCCC[n+]1c2ccccc2cc2ccccc21	14	-10	-83	68*	1	38*
O=c1cc[nH]c2c1ccc1c(=O)cc[nH]c12	86*	2	4	33	5	-3
NC(=O)COC(=O)c1cccc2c1-c1ccccc1C2=O	?	-2	13	53*	-1	4
Cc1cc(C)n2nc3ccccc3c2n1	106	2	13	-5	2	1
Cc1ccc(OCC(=O)Nc2nnc(S(=O)(=O)N3CCCCC3)s2)cc1	83*	8	-58	23*	30	-37
Cc1ccc(S(=O)(=O)NC(=O)Cn2nnc(-c3ccccc3)c2COc2ccc3ccccc3c2)cc1	/	/	10	/	/	/
COC(=O)CCCC1=CC2=CC(=O)C(C)(OC(=O)c3cccs3)C(=O)C2=CN1Cc1ccccc1 (centres undefined)	41	/	7	25	15	/
CC(C)n1c(NCCO)nc2ccccc21	-1	-1	-11	-2	1	0
O=[N+]([O-])c1cccc(C(=S)N2CCN(c3ccccc3F)CC2)c1	12	3	46*	0	2	-1
O=C(Nc1ccc2c(c1)CN(Cc1ccc(CO)o1)CC2)c1ccc(C(F)(F)F)cc1	-6	30	-18	2	58*	-26
CCCN(CCC)Cc1cc(=O)oc2cc(C)cc(C)c12	/	/	5	/	/	/
SMILES	eIF4H FP inh	HCV NS3 hel inh	MLLE-PAM2 inh	PABP polyA inh	core dimer inh	DNA FID counter
Nc1ccc2nc(-c3ccc(-c4nc5ccc(N)cc5[nH]4)cc3)[nH]c2c1	13	-48	/	17	-27	52*
NS(=O)(=O)c1ccc(NC(=O)c2ccc(S(=O)(=O)N3CCc4ccccc43)cc2)cc1	19	-17	-12	10	58*	-18
O=C(NC(=S)Nc1ccccc1Cl)c1cncc(Br)c1	1	-4	43*	-6	0	-10
CCn1c(SCc2ccc(Cl)c(Cl)c2)nnc1C(C)NC(=O)c1ccc(OC)cc1 (centres undefined)	+	-8	-1	57*	0	-3
COc1ccc(-c2nnc(SCC(=O)NCc3ccco3)o2)cc1	-1	-2	-43	3	4	-8
COc1ccc(S(=O)(=O)/N=C2/NC(=O)/C(=C\c3cc(OC)c(OC)cc3[N+](=O)[O-])S2)cc1	-2	8	2	3	-9	-31
COc1ccc(-c2csc(N(CCCN(C)C)C(=O)c3ccc(OC)c(OC)c3)n2)cc1	/	/	2	/	/	/
